TAAR1 antag = human TAAR1 antagonism. inhibition, % at 3 µM. Q96RJ0. hit rate 1.5% among 360,000. AID 624466. CHO RD-HGA16 TAAR1, Fluo-8 calcium fluorescence, antagonist;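 active = inhibition above a per-plate cutoff, the mean inhibition of test compounds on that plate plus 3 SD, cut at about 49% in these data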;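 note: 0% = DMSO plus EC80 beta-PEA response and 100% = DMSO alone without agonist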
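Assay system: CHO-derived RD-HGA16 cells stably expressing human TAAR1 plus Gα16. Timing: 140 s kinetic read after compound, 140 s after agonist. Technique: kinetic Fluo-8 calcium fluorescence measurement. Measure: % inhibition of agonist calcium response.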
CHO parental Ca = counter-screen for OX1R antagonists: effect in parental CHO cells | hit rate 0.63% among 330,000 | parental CHO-K1, ATP-induced calcium, Fluo-8 fluorescence | AID 463079 | inhibition, % at 5.6 µM;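 active = inhibition above that plate's mean sample inhibition plus 3 SD, cut at about 26% in these data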;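 note: 0% = ATP-challenged DMSO wells and 100% = DMSO wells without ATP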
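Measured by: calcium-sensitive Fluo-8 fluorescence / Test system: CHO parental line / Controls: ATP-challenged DMSO wells low, unchallenged DMSO wells high / Measure: % inhibition / Compound: single nominal dose of 5.6 µM per compound / Replicates: single well per compound, no replicates / Reagent: ATP as calcium-mobilizing challenge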
OX1R antag-1 = blocks the human orexin 1 receptor; CHO/OX1R cells, Fluo-8 calcium fluorescence, orexin A; inhibition, % at 5 µM; hit rate 0.43% among 330,000; AID 434989;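 active = inhibition above its plate's threshold, mean inhibition of all tested compounds on the plate plus 3 SD, cut at about 37% in these data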;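 note: 0% = orexin A challenge wells and 100% = SB-334867-A antagonist wells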
Target sequence (O43613 whole entry, looked up): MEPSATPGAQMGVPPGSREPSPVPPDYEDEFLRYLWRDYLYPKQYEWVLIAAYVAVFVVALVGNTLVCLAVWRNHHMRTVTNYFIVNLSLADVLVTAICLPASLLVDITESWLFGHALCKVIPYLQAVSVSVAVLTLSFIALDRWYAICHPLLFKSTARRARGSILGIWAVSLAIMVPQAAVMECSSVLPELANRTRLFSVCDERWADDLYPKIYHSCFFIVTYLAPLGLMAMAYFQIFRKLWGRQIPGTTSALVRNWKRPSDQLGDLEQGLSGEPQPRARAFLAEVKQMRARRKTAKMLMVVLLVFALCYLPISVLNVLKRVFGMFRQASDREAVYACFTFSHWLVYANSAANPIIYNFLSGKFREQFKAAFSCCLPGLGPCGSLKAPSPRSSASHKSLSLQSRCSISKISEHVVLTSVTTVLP
GPR7 antagonist = human neuropeptides B/W receptor 1 antagonism; P48145; hit rate 1.1% among 290,000; GPR7-expressing cells, fluorescence antagonist assay; inhibition, % at 4.4 µM; in the data active = inhibition above about 16%, passing the limit was not always enough;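 note: cells stimulated with the agonist NPW; 0% = agonist with vehicle and 100% = vehicle without agonist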
TAAR1 ag = agonists of human TAAR1. hit rate 0.99% among 360,000. CHO RD-HGA16 TAAR1, Fluo-8 calcium fluorescence; vehicle wells 0%, saturating PEA agonist 100%. AID 624467. activation, % at 3 µM. Q96RJ0;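 active = activation above the mean activation of all test compounds in the run plus 3 SD, cut at about 38% in these data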
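System: CHO-derived RD-HGA16 cells with stable Gα16 and human TAAR1. Times: 17-24 h plating, Fluo-8 75 min 37 °C, 30 min RT. Measured by: calcium-sensitive Fluo-8 signal, excitation 470-495, emission 515-575 nm. Read-out basis: % activation relative to PEA EC100 response. Control set: DMSO and PEA EC100. Repeats: no replicates (n 1).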
OX1R antag-2 = OX1R (human) antagonism | O43613 | OX1R-expressing cells, FRET antagonist read-out | inhibition, % at 6.6 µM | hit rate 1.8% among 330,000 | AID 485270; in the data active = inhibition mostly above about 38%, no sharp cut-off; inactive = mostly below about 40%;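 note: 0% = agonist challenge alone and 100% = reference antagonist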
* marks the source's active call; other numbers are inactive results. A selection: hits, their analogues and other compounds. The true share with any hit is near 4.6%.

Screening CCCCCCOc1ccc(/C(C)=N/NC2=NCCN2)cc1[N+](=O)[O-] returned TAAR1 antag 0, CHO parental Ca -2, OX1R antag-1 -6, GPR7 antagonist 1, TAAR1 ag 38* and OX1R antag-2 5.
`COc1ccc(C2O[C@@H](C)[C@@H]3C(=O)N4CCc5c([nH]c6ccccc56)[C@@H]4C[C@@H]3N2C)cc1` (some centres undefined) gave TAAR1 antag -12 and TAAR1 ag 0.
COc1cc([N+](=O)[O-])ccc1NC(=O)CCCOc1cccc(C)c1 was read as TAAR1 antag 106*, CHO parental Ca -13, OX1R antag-1 -20, GPR7 antagonist 25, TAAR1 ag 1 and OX1R antag-2 17.
Screening COc1ccccc1NC(=O)CCCCCN1C(=O)c2cccc([N+](=O)[O-])c2C1=O returned TAAR1 antag -15, CHO parental Ca -12, OX1R antag-1 -11, GPR7 antagonist -21, TAAR1 ag 3 and OX1R antag-2 29.
CCCc1c(-c2ccc(OC)cc2)ncn1CCc1ccccc1OC was read as TAAR1 antag 27 and TAAR1 ag 15.
For S=C(Nc1ccccc1)N1CCC(C2CCN(C(=S)Nc3ccccc3)CC2)CC1 the results were CHO parental Ca -5, OX1R antag-1 -17, GPR7 antagonist 19* and OX1R antag-2 6.
O=C(Nc1ccc(Cl)c(Cl)c1)N1CCOCC1 was read as TAAR1 antag 7, GPR7 antagonist -9 and TAAR1 ag 6.
For Cc1cccc(NC(=O)c2ccc(Cl)c(S(=O)(=O)N3CCc4ccccc43)c2)n1 the results were TAAR1 antag 16, CHO parental Ca -14, OX1R antag-1 27, TAAR1 ag 2 and OX1R antag-2 35*.
For CC(NC(=O)COC(=O)c1c[nH]c2ccccc12)c1ccccc1 (centres undefined) the results were TAAR1 antag 7, CHO parental Ca -9, OX1R antag-1 32, TAAR1 ag 4 and OX1R antag-2 43*.
Screening CCCc1nnc2c(N(C)S(=O)(=O)c3ccc(C)cc3)nc3ccccc3n12 returned TAAR1 antag -2, CHO parental Ca -21, OX1R antag-1 -29, GPR7 antagonist -12, TAAR1 ag 1 and OX1R antag-2 24.
Screening C[C@H](CO)N1C[C@H](C)[C@@H](CN(C)C(=O)Nc2ccc(N3CCN(C)CC3)cc2)OCc2cn(nn2)CCCC1=O returned TAAR1 antag 3 and TAAR1 ag 1.
`CCN(C(=O)COC(=O)/C=C/c1cccc(Br)c1)C1CCS(=O)(=O)C1` (centres undefined) gave TAAR1 antag -31, CHO parental Ca -2, OX1R antag-1 -13, GPR7 antagonist -13, TAAR1 ag 1 and OX1R antag-2 21.
`CC(=O)c1ccc(OCc2ccc(C(=O)c3ccccc3)cc2)cc1` gave TAAR1 antag 32, CHO parental Ca 49*, OX1R antag-1 22, GPR7 antagonist 14, TAAR1 ag 7 and OX1R antag-2 43.
Screening Cc1ccc(C)c(C(=O)COC(=O)c2nn(C)c(=O)c3ccccc23)c1 returned TAAR1 antag 41, CHO parental Ca -27, OX1R antag-1 -1, TAAR1 ag 6 and OX1R antag-2 33*.
`Cc1n[nH]c(=S)n1/N=C/c1ccc(-c2ccccc2[N+](=O)[O-])o1` gave TAAR1 antag 4, CHO parental Ca -10, OX1R antag-1 -20, GPR7 antagonist -1, TAAR1 ag 9 and OX1R antag-2 68*.
O=S(=O)(Nc1nc2ccccc2nc1Cl)c1cccc(C(F)(F)F)c1 was read as TAAR1 antag -5, CHO parental Ca 6, OX1R antag-1 -17, GPR7 antagonist -16, TAAR1 ag 2 and OX1R antag-2 50*.
Nc1c(Cl)ncnc1N/N=C/c1ccccn1 was read as TAAR1 antag 8, CHO parental Ca -6, OX1R antag-1 1, GPR7 antagonist -4, TAAR1 ag 0 and OX1R antag-2 92*.
For O=C(O)c1ccc(COc2ccc3ccccc3c2/C=C2/NC(=O)N(Cc3ccc(F)cc3)C2=O)cc1 the results were TAAR1 antag 56*, GPR7 antagonist -2 and TAAR1 ag 14.
`O=C(c1ccccc1)N1N=C(c2cccs2)CC1c1ccccc1O` (centres undefined) gave TAAR1 antag -10, CHO parental Ca -4, OX1R antag-1 -29, GPR7 antagonist -13, TAAR1 ag 4 and OX1R antag-2 8.
`c1ccc(-c2nc3ccccc3nc2-c2ccc(CN3CCC4(CC3)CNc3ccccc34)cc2)cc1` gave TAAR1 antag -1 and TAAR1 ag -2.
For O=C(NNC(=S)Nc1ccccc1)c1cc(-c2cccnc2)nc2ccccc12 the results were TAAR1 antag 21, CHO parental Ca -24, OX1R antag-1 -34, GPR7 antagonist -16, TAAR1 ag 7 and OX1R antag-2 25.
Cc1cc(C)n2nc(Sc3ncccc3[N+](=O)[O-])nc2n1 was read as TAAR1 antag -6, CHO parental Ca -1, OX1R antag-1 -6, GPR7 antagonist -9, TAAR1 ag 17 and OX1R antag-2 45*.
`Cn1cnc([N+](=O)[O-])c1S(=O)(=O)Oc1ccc(Cl)cc1` gave TAAR1 antag 16 and TAAR1 ag 8.
`COC(=O)c1sc(NC(=O)c2c(C)noc2C)nc1C` gave TAAR1 antag -9, CHO parental Ca -1, OX1R antag-1 -11, GPR7 antagonist -8, TAAR1 ag 0 and OX1R antag-2 28.
CC1(C)c2[nH]c3ccccc3c2C[C@@H]2C(=O)N(Cc3ccccc3Cl)C(=O)N21 was read as TAAR1 antag 49*, CHO parental Ca -15, OX1R antag-1 -10, TAAR1 ag 13 and OX1R antag-2 10.
`CSc1nccc(-c2nn(-c3ccc(C)cc3)ccc2=O)n1` gave TAAR1 antag 2, CHO parental Ca -4, OX1R antag-1 -11, GPR7 antagonist 10, TAAR1 ag 6 and OX1R antag-2 32.
For COc1ccc(-c2oc3ncnc(NCCN4CCOCC4)c3c2-c2ccc(OC)cc2)cc1 the results were CHO parental Ca -27, OX1R antag-1 -34, GPR7 antagonist -13 and OX1R antag-2 17.
`O=S1(=O)N[C@H](Cc2ccccc2)COc2cc(F)ccc21` gave TAAR1 antag -23 and TAAR1 ag -1.
CCOC(=O)Cc1csc(NC(=O)Nc2ccc(OC(F)(F)F)cc2)n1 was read as TAAR1 antag -25, CHO parental Ca 29*, OX1R antag-1 -1, GPR7 antagonist 7, TAAR1 ag 9 and OX1R antag-2 25.
CC(C)(C)OC(=O)N[C@@H](Cc1ccccc1)c1nnc(S(=O)(=O)Cc2ccccc2)o1 was read as TAAR1 antag 21, CHO parental Ca 32*, OX1R antag-1 30, GPR7 antagonist 17, TAAR1 ag 10 and OX1R antag-2 20.
Screening CCOc1ccccc1NC(=O)C1CCCN(S(=O)(=O)c2cccc3nsnc23)C1 (centres undefined) returned TAAR1 antag 19, CHO parental Ca -21, OX1R antag-1 -7, GPR7 antagonist 9, TAAR1 ag 13 and OX1R antag-2 55.

Screening results deposited in PubChem by The Scripps Research Institute Molecular Screening Center.
